Active and inactive are the calls of the source. No cut-off for these calls is given here.
Tests used:
[1] = molecular target: T1, Autotaxin (Homo sapiens, UniProt Q13822); assay: Inhibition of human recombinant C-terminal FLAG-tagged autotaxin expressed in baculovirus-infected Sf9 cells assessed as FS-3 hydrolysis
In short: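 Dose response: final inhibitor 30, 10, 3, 1, 0.3, 0.1, 0.03 μM, plus 0.01 and 0.003 μM for some compounds; purified human ATX 8.3 nM, 1 μM FS-3, 30 μM fatty acid free BSA, Tris pH 8 buffer, 37 °C. Fluorescence ex 485/em 538 every 2 min; percent activity vs vehicle at 1 h after no-ATX background subtraction; mean of three wells.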

[2] = molecular target: T1, Autotaxin; assay: Inhibition of human recombinant C-terminal FLAG-tagged autotaxin expressed in baculovirus-infected Sf9 cells assessed as FS-3 hydrolysis at 10 uM relative to control
In short: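 Single-dose screen: inhibitor 10 μM final, purified recombinant human ATX 8.3 nM, FS-3 1 μM, fatty acid free BSA 30 μM in Tris pH 8 buffer (1 mM MgCl2, 1 mM CaCl2, 3 mM KCl, 140 mM NaCl), 37 °C. Fluorescence (ex 485/em 538) read every 2 min; percent activity vs vehicle after no-ATX subtraction at 1 h; mean ± SD of three wells.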

[3] = molecular target: T1, Autotaxin; assay: Inhibition of human recombinant C-terminal FLAG-tagged autotaxin expressed in baculovirus-infected Sf9 cells using lysophosphatidylcholine as substrate assessed as choline release by Amplex red reagent assay
In short: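 LPC 16:0 100 μM with purified human ATX 8.3 nM and inhibitor 10 μM final, 30 μM fatty acid free BSA, 50 mM Tris/5 mM CaCl2 pH 7.4, 37 °C. Choline detected by choline oxidase 0.1 U/mL, HRP 1 U/mL, Amplex Red 10 μM; fluorescence ex 560/em 590 every 2 min, percent of vehicle at 1 h after no-ATX subtraction; mean ± SD of three wells.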

SMILES	IC50 [1]	inhibition [2]	inhibition [3]	IC50 ([1]; sf9)
O=C(Nc1cc(S(=O)(=O)O)cc2cc(S(=O)(=O)O)c(/N=N/c3cc(Nc4nc(O)nc(Nc5ccc(S(=O)(=O)O)cc5)n4)ccc3S(=O)(=O)O)c(O)c12)c1ccccc1	7.3 µM	76%		
O=S(=O)([O-])c1cccc2c1c(Nc1ccccc1)cc1c2nc2cc(S(=O)(=O)O)c(Nc3ccccc3)cc2[n+]1-c1ccccc1	9.3 µM	51%		
O=S(=O)(O)c1cc(O)c2ccc(Nc3ccc4c(O)cc(S(=O)(=O)O)cc4c3)cc2c1		11%	Active	
O=C(Nc1ccc(C(=O)Nc2cc(S(=O)(=O)O)cc3cccc(S(=O)(=O)O)c23)cc1)Nc1ccc(C(=O)Nc2cc(S(=O)(=O)O)cc3cccc(S(=O)(=O)O)c23)cc1		-5%	Active	
Nc1ccc2cc(S(=O)(=O)O)cc(O)c2c1/N=N/c1ccc(-c2ccc(/N=N/c3c(S(=O)(=O)O)cc4cc(S(=O)(=O)O)c(/N=N/c5ccc([N+](=O)[O-])cc5)c(N)c4c3O)cc2)cc1	17.4 µM	57%		
Nc1c(S(=O)(=O)O)cc2cc(S(=O)(=O)O)ccc2c1/N=N/c1ccc(-c2ccc(/N=N/c3c(N)c(S(=O)(=O)O)cc4cc(S(=O)(=O)O)ccc34)c(S(=O)(=O)O)c2)cc1	12.6 µM	51%		
Cc1cc(C)c(S(=O)(=O)O)c(C)c1Nc1ccc(Nc2c(C)cc(C)c(S(=O)(=O)O)c2C)c2c1C(=O)c1ccccc1C2=O		13%		
Cc1cc(C)c(/N=N/c2cc(C)c(/N=N/c3c(S(=O)(=O)O)cc4cc(Nc5ccccc5)ccc4c3O)cc2C)c(S(=O)(=O)O)c1		27%		
COc1cc(/N=N/c2cc(S(=O)(=O)O)cc3cc(S(=O)(=O)O)cc(O)c23)c(C)cc1/N=N/c1c(S(=O)(=O)O)cc2cc(Nc3ccccc3)ccc2c1O	37.6 µM	53%		
O=C(Nc1ccc2c(O)cc(S(=O)(=O)O)cc2c1)Nc1ccc2c(O)cc(S(=O)(=O)O)cc2c1		11%		
O=C(CC(C(=O)O)S(=O)(=O)O)Nc1ccc(S(=O)(=O)c2ccc(NC(=O)CC(C(=O)O)S(=O)(=O)O)cc2)cc1 (stereo not given)		1%		
Cc1ccc(Nc2cccc3c2C(=O)c2cccc(Nc4ccc(C)c(S(=O)(=O)O)c4)c2C3=O)cc1S(=O)(=O)O		4%		
O=C(O)c1cc(O)c(O)c(OC(=O)c2cc(O)c(O)c(O)c2CNc2ccc3cc(S(=O)(=O)O)cc(S(=O)(=O)O)c3c2)c1		2%		
Cc1ccc(Nc2cccc3c2C(=O)c2cccc(Nc4ccc(C)cc4S(=O)(=O)O)c2C3=O)c(S(=O)(=O)O)c1		6%		
O=C(Nc1ccc(/C=C/c2ccc(NC(=O)c3cc(S(=O)(=O)O)c4cccnc4c3O)cc2S(=O)(=O)O)c(S(=O)(=O)O)c1)c1cc(S(=O)(=O)O)c2cccnc2c1O	7.4 µM	53%		
Cc1ccc(Nc2ccc(Nc3ccc(C)cc3S(=O)(=O)O)c3c2C(=O)c2ccccc2C3=O)c(S(=O)(=O)O)c1		8%		
COc1ccccc1/N=N/c1c(S(=O)(=O)O)cc2cc(NC(=O)Nc3ccc4c(O)c(/N=N/c5c(N)ccc6cc(S(=O)(=O)O)ccc56)c(S(=O)(=O)O)cc4c3)ccc2c1O	11.6 µM	84%		
O=C(N/N=C/c1ccc(O)c(S(=O)(=O)O)c1)N/N=C/c1ccc(O)c(S(=O)(=O)O)c1		6%		
Nc1ccc2c(O)c(/N=N/c3ccc4c(O)cc(S(=O)(=O)O)cc4c3)c(S(=O)(=O)O)cc2c1		30%		
O=S(=O)(O)c1ccc(-c2c3nc(c(-c4ccc(S(=O)(=O)O)cc4)c4ccc([nH]4)c(-c4ccc(S(=O)(=O)O)cc4)c4ccc([nH]4)c(-c4ccc(S(=O)(=O)O)cc4)c4nc2C=C4)C=C3)cc1 [TETRAPHENYLPORPHINE TETRASULFONIC ACID]		61%		7.8 µM
CC(=O)Nc1ccc(/C=C/c2ccc(NC(=O)Nc3ccc(/C=C/c4ccc(NC(C)=O)cc4S(=O)(=O)O)c(S(=O)(=O)O)c3)cc2S(=O)(=O)O)c(S(=O)(=O)O)c1	23 µM	49%		

Further lines, results first:

IC50 [1]	inhibition [2]	inhibition [3]	IC50 ([1]; sf9)	SMILES
19.1 µM	61%			O=C(Nc1ccc2c(O)c(/N=N/c3ccccc3)c(S(=O)(=O)O)cc2c1)Nc1ccc2c(O)c(/N=N/c3ccc4cc(S(=O)(=O)O)ccc4c3)c(S(=O)(=O)O)cc2c1
9.8 µM	52%			Nc1ccc2cc(S(=O)(=O)O)cc(O)c2c1/N=N/c1ccc(NC(=O)c2ccc(C(=O)Nc3ccc(/N=N/c4c(N)ccc5cc(S(=O)(=O)O)cc(O)c45)c(S(=O)(=O)O)c3)cc2)cc1S(=O)(=O)O
18.2 µM	59%			COc1ccccc1/N=N/c1c(S(=O)(=O)O)cc2cc(NC(=O)Nc3ccc4c(O)c(/N=N/c5ccc(S(=O)(=O)O)cc5C)c(S(=O)(=O)O)cc4c3)ccc2c1O
15.5 µM	65%			Cc1ccc(C)c(/N=N/c2c(S(=O)(=O)O)cc3cc(NC(=O)Nc4ccc5c(O)c(/N=N/c6ccc7cc(S(=O)(=O)O)ccc7c6)c(S(=O)(=O)O)cc5c4)ccc3c2O)c1
	40%	Active		Nc1ccc(C(=O)Nc2ccc(C(=O)Nc3ccc4c(O)cc(S(=O)(=O)O)cc4c3)cc2)cc1
28.1 µM	65%			Nc1ccc2cc(S(=O)(=O)O)c(/N=N/c3ccc(-c4ccc(/N=N/c5c(S(=O)(=O)O)cc6cc(S(=O)(=O)O)c(/N=N/c7cccc([N+](=O)[O-])c7)c(N)c6c5O)cc4)cc3)c(O)c2c1
12 µM	80%			Cc1cccc(/N=N/c2c(S(=O)(=O)O)cc3cc(NC(=O)Nc4ccc5c(O)c(/N=N/c6ccc7cc(S(=O)(=O)O)ccc7c6)c(S(=O)(=O)O)cc5c4)ccc3c2O)c1
8.7 µM	55%			Cc1cc(/C(=C2C=C/C(=N\c3ccc(S(=O)(=O)O)cc3)C=C\2)c2ccc(Nc3ccc(S(=O)(=O)O)cc3)cc2)cc(S(=O)(=O)O)c1N
8.9 µM	72%			O=C(Nc1ccc2cc(S(=O)(=O)O)ccc2c1)c1ccc(/N=N/c2c(S(=O)(=O)O)cc3cc(S(=O)(=O)O)cc(NC(=O)c4ccccc4)c3c2O)cc1
5.4 µM	74%			CC(=O)Nc1cc(/N=N/c2ccc(NC(=O)c3ccc(N)cc3)cc2C)c(S(=O)(=O)O)cc1/N=N/c1ccc(/N=N/c2ccc(S(=O)(=O)O)cc2)cc1
11.6 µM	71%			Cc1ccccc1/N=N/c1c(S(=O)(=O)O)cc2cc(NC(=O)Nc3ccc4c(O)c(/N=N/c5ccc6cc(S(=O)(=O)O)ccc6c5)c(S(=O)(=O)O)cc4c3)ccc2c1O
5.9 µM	68%			Cc1c(N)cc(S(=O)(=O)O)c(/N=N/c2ccc(-c3ccc(/N=N/c4c(S(=O)(=O)O)cc5cc(S(=O)(=O)O)c(/N=N/c6cccc([N+](=O)[O-])c6)c(N)c5c4O)cc3)cc2)c1N
13.8 µM	70%			COc1cc(/N=N/c2c(S(=O)(=O)O)cc3cc(NC(=O)Nc4ccc5c(O)c(/N=N/c6ccc7cc(S(=O)(=O)O)ccc7c6)c(S(=O)(=O)O)cc5c4)ccc3c2O)c(C)cc1N
2.42 µM	75%			Nc1c(/N=N/c2ccc(-c3ccc(/N=N/c4c(S(=O)(=O)O)cc5cc(S(=O)(=O)O)c(/N=N/c6ccccc6)c(O)c5c4N)cc3)cc2)ccc2c(S(=O)(=O)O)cccc12
18.6 µM	67%			Cc1ccc(/N=N/c2c(S(=O)(=O)O)cc3cc(NC(=O)Nc4ccc5c(O)c(/N=N/c6ccc7cc(S(=O)(=O)O)ccc7c6)c(S(=O)(=O)O)cc5c4)ccc3c2O)c(C)c1
7.6 µM	53%			COc1cc(NC(=O)c2ccc(NC(=O)c3ccc(N)cc3)cc2)c(OC)cc1/N=N/c1cc(C)c(/N=N/c2cc(S(=O)(=O)O)c3cccc(S(=O)(=O)O)c3c2)cc1C
1.7 µM	77%			COc1cc(/N=N/c2ccc3cc(S(=O)(=O)O)cc(S(=O)(=O)O)c3c2)ccc1/N=N/c1ccc(NC(=O)c2ccc(NC(=O)c3ccccc3)cc2)cc1C
13.4 µM	68%			Cc1cc(-c2ccc(/N=N/c3c(N)c(S(=O)(=O)O)cc4cc(S(=O)(=O)O)ccc34)c(C)c2)ccc1/N=N/c1cc(S(=O)(=O)O)c2ccccc2c1N
	21%			COc1cc(/N=N/c2cccc(S(=O)(=O)O)c2)ccc1NC(=O)Nc1ccc(/N=N/c2ccc(O)c(C(=O)O)c2)cc1
	20%			Nc1ccc(NC(=O)c2ccc(C(=O)Nc3ccc4c(O)cc(S(=O)(=O)O)cc4c3)cc2)cc1
	5%			Nc1ccc(C(=O)Nc2ccc(C(=O)Nc3ccc4cc(S(=O)(=O)O)cc(S(=O)(=O)O)c4c3)cc2)cc1
	32%			Nc1cccc(/N=N/c2c(S(=O)(=O)O)cc3cc(NC(=O)Nc4ccc5c(O)c(/N=N/c6cccc(N)c6)c(S(=O)(=O)O)cc5c4)ccc3c2O)c1
	17%			CC(=O)Nc1cc(S(=O)(=O)O)cc2cc(S(=O)(=O)O)c(/N=N/c3ccc(C(=O)Nc4ccc(S(=O)(=O)O)cc4)cc3)c(O)c12
	39%			CCOc1cc(-c2ccc(/N=N/c3c(S(=O)(=O)O)cc4ccc(N)cc4c3O)cc2)ccc1/N=N/c1c(S(=O)(=O)O)cc2ccc(N)cc2c1O
	29%			CC(=O)Nc1cc(S(=O)(=O)O)cc2cc(S(=O)(=O)O)c(/N=N/c3ccc(C(=O)Nc4ccc5cc(S(=O)(=O)O)ccc5c4)cc3)c(O)c12

From ChEMBL document CHEMBL1156229, “Pharmacophore development and application toward the identification of novel, small-molecule autotaxin inhibitors” (J Med Chem, 2010)
